{"data": "Assay results gathered from unrelated publications", "KIT": "Mast/stem cell growth factor receptor Kit (KIT, Homo sapiens, UniProt P10721)", "KIT D816V": "Mast/stem cell growth factor receptor Kit (KIT, Homo sapiens, UniProt P10721, D816V)", "note": "Each line is one published result; the experiments were not run side by side."}
{"Structure (SMILES)": "C#Cc1n[nH]c2c(-c3cn([C@@H](C)c4ccccc4)c(=O)[nH]c3=O)cc(F)cc12", "target": "KIT", "test": "enzyme activity, inhibitor", "setting": "0.1 µM", "measurement": "inhibition", "result": "0.1%"}
{"Structure (SMILES)": "C=CC(=O)Nc1cccc(CN2C(=O)N(c3c(Cl)c(OC)cc(OC)c3Cl)Cc3cnc(NCCCCN(CC)CC)nc32)c1", "target": "KIT", "test": "binding, competition with immobilised ligand", "setting": "10 µM", "measurement": "remaining binding", "result": "1.2%"}
{"Structure (SMILES)": "Cc1nn(C)cc1-c1nc2c(N3CCN(Cc4ccc(Cl)cc4)CC3)c(Cl)cnc2[nH]1", "target": "KIT D816V", "test": "binding, competition with immobilised ligand", "setting": "1 µM", "measurement": "remaining binding", "result": "9.2%"}
{"Structure (SMILES)": "Cn1cncc1[C@@](O)(COc1ccc(C#N)cc1-c1ccc(OC(F)(F)F)cc1)c1ccc(C#N)cc1", "target": "Mast/stem cell growth factor receptor Kit (KIT, Homo sapiens, UniProt P10721, A829P)", "test": "cell-free assay, competition with immobilised ligand", "setting": "1 µM", "measurement": "remaining binding", "result": "100%"}
{"Structure (SMILES)": "C#Cc1n[nH]c2c(-c3cn(C(C)c4ccccn4)c(=O)[nH]c3=O)cc(F)cc12 (centres unmarked)", "target": "KIT", "test": "enzyme activity, inhibitor", "setting": "1 µM", "measurement": "inhibition", "result": "-6.3%"}
{"Structure (SMILES)": "COc1ncccc1-c1cnn2ccc(N3CCN(C(=O)OC(C)C)CC3)nc12", "target": "KIT", "test": "binding, competition with immobilised ligand", "setting": "1 µM", "measurement": "remaining binding", "result": "84%"}
{"Structure (SMILES)": "O=c1[nH]c2ccccc2n1C1CCN(Cc2ccc(-c3[nH]c4cc5ncnc5cc4nc3-c3ccccc3)cc2)CC1", "target": "KIT", "test": "cell-free assay", "setting": "0.5 µM", "measurement": "remaining signal", "result": "91.7%"}
{"Structure (SMILES)": "Cn1cc(-c2cc(F)cc(N3CCn4c(cc5c4CCCC5)C3=O)c2CO)cc(Nc2ccc(N3CCN(C4COC4)CC3)cn2)c1=O", "target": "KIT", "test": "enzyme activity, inhibitor", "setting": "0.1 µM", "measurement": "inhibition", "result": "5%"}
{"Structure (SMILES)": "Nc1ncc(-c2nc(N3CCOCC3)nc(N3CCOCC3)n2)c(C(F)F)n1", "target": "KIT D816V", "test": "binding, competition with immobilised ligand", "setting": "10 µM", "measurement": "remaining binding", "result": "58%"}
{"Structure (SMILES)": "Cn1cc(-c2cccc(N3CCc4c(sc5c4CC(C)(C)C5)C3=O)c2CO)cc(Nc2ccncn2)c1=O", "target": "KIT", "test": "enzyme activity, inhibitor", "setting": "1 µM", "measurement": "inhibition", "result": "-11%"}
{"Structure (SMILES)": "COCc1c(-c2cc3cc(C)cc(OC)c3s2)c2c(N)ncnn2c1CN1CCNC(=O)C1", "target": "Mast/stem cell growth factor receptor Kit (KIT, Homo sapiens, UniProt P10721, L576P)", "test": "cell-free assay, competition with immobilised ligand", "setting": "1 µM", "measurement": "inhibition", "result": "93.1%"}
